Experiments:
Type in all cases: cell-based, human
SK-OV-3 = assay: NCI in vitro five dose anticancer assay
OVCAR-3 = assay: NCI in vitro five dose anticancer assay
Jurkat = assay: MTT anti-proliferative assay; settings: Homo sapiens, Jurkat, 24 h, read-out: IC50 ± SD, Jurkat
NCI-H322M = assay: NCI in vitro five dose anticancer assay; settings: 48 h
SK-MEL-28 = assay: NCI in vitro five dose anticancer assay
786–0 = assay: NCI in vitro five dose anticancer assay
SN12C = assay: NCI in vitro five dose anticancer assay; settings: 48 h
SNB-19 = assay: NCI in vitro five dose anticancer assay
A549/ATCC = assay: NCI in vitro five dose anticancer assay
UACC-257 = assay: NCI in vitro five dose anticancer assay
SK-MEL-2 = assay: NCI in vitro five dose anticancer assay
OVCAR-5 = assay: NCI in vitro five dose anticancer assay
IL-6 = IL-6 ELISA in K-562 cells
How it was run: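 K-562 cells exposed 24 h to vehicle (DMSO), test compound at 10 μM or dexamethasone (positive control). IL-6 secreted into cell-free supernatant quantified by human IL-6 ELISA kit. Expressed as % of vehicle control, mean ± SD of three independent experiments, each in triplicate. Time course: in 12-well plates, medium changed when compound (10 μM) added, and media sampled at 0, 1, 4, 8, 12, 24, 48 h.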

SR = assay: NCI in vitro five dose anticancer assay; settings: 48 h
RXF 393 = assay: NCI in vitro five dose anticancer assay
UO-31 = assay: NCI in vitro five dose anticancer assay
HL-60(TB) = assay: NCI in vitro five dose anticancer assay
STAT3 = STAT3 activation assay; settings: K-562 cells, 10 μM, 24 h, nuclear extracts
How it was run: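 K562 cells seeded overnight in 10 cm plates, then given vehicle, test compound (10 μM) or WP1066 (positive control) for 24 h. Nuclear fractions extracted by kit. STAT3 activation measured in nuclear extracts by TransAM STAT3 ELISA per manufacturer. Mean ± SD of three independent experiments, each in triplicate.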

COLO 205 = assay: NCI in vitro five dose anticancer assay
SK-MEL-5 = assay: NCI in vitro five dose anticancer assay
EKVX = assay: NCI in vitro five dose anticancer assay; settings: 48 h
[1] = tested on: full NCI panel of 60 cell lines; assay: NCI in vitro one dose anticancer assay; settings: 48 h
How it was run: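 NCI protocol. Test compound added once at 10−5 M to ~60 human tumour lines from nine subpanels. Incubated 48 h at 37 °C, 5% CO2, 95% air, 100% relative humidity. Endpoint by sulforhodamine B protein staining with spectrophotometric absorbance. Growth of treated cells reported as percent of untreated cells.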

HCC-2998 = assay: NCI in vitro five dose anticancer assay
HCT-15 = assay: NCI in vitro five dose anticancer assay
RPMI-8226 = assay: NCI in vitro five dose anticancer assay
MCF7 = assay: NCI in vitro five dose anticancer assay
NCI/ADR-RES = assay: NCI in vitro five dose anticancer assay; settings: 48 h
[2] = tested on: EGFR, p-EGFR, Src and p-Src in K562 cells; assay: Western blot analysis in K562 cells; settings: K562 cells, 0.2, 0.8, 1.6 μM, 24 h
How it was run: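 K562 cells incubated 24 h with test compound at 0.2, 0.8 or 1.6 μM, or DMSO. 50 μg protein resolved on 8 or 10% SDS-PAGE and transferred to PVDF. Blocked 1 h in PBS with 3% non-fat milk, 1% BSA, 0.5% Tween-20. Primary antibody overnight, then HRP-IgG 1 h at room temperature. ECL detection on X-ray film.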

[3] = Non-Small Cell Lung Cancer, five dose, SRB

## COc1ccc(C=CC(=O)c2ccc(NC(=O)CSc3nnc(-c4cc(OC)c(OC)c(OC)c4)o3)cc2)cc1 [Compound 8v, N-(4-(3-(4-Methoxyphenyl)acryloyl)phenyl)-2-((5-(3,4,5-trimethoxy-phenyl)-1,3,4-oxadiazol-2-yl)thio)acetamide]
SK-OV-3; Homo sapiens, SK-OV-3, 48 h
  GI50: 2420 nM
SK-OV-3; SK-OV-3, Ovarian Cancer, five dose, 48 h, SRB
  TGI: 5680 nM
OVCAR-3; Homo sapiens, OVCAR-3, 48 h
  GI50: 1780 nM
OVCAR-3; OVCAR-3, Ovarian Cancer, five dose, 48 h, SRB
  TGI: 3380 nM
Jurkat
  IC50: 2360 ± 470 nM
NCI-H322M; Homo sapiens
  GI50: 1590 nM
NCI-H322M; [3]
  TGI: 2980 nM
SK-MEL-28; Homo sapiens, SK-MEL-28, 48 h
  GI50: 1740 nM
SK-MEL-28; SK-MEL-28, Melanoma, five dose, 48 h, SRB
  TGI: 3400 nM
786–0; 786–0, Renal Cancer, five dose, 48 h, SRB
  TGI: 3360 nM
786–0; Homo sapiens, 786-0, 48 h
  GI50: 1700 nM
SN12C; Homo sapiens
  GI50: 1830 nM
SN12C; Renal Cancer, five dose, SRB
  TGI: 3570 nM
SNB-19; Homo sapiens, SNB-19, 48 h
  GI50: 1780 nM
SNB-19; SNB-19, CNS cancer, five dose, 48 h, SRB
  TGI: 3560 nM
A549/ATCC; A549/ATCC, Non-Small Cell Lung Cancer, five dose, 48 h, SRB
  TGI: 3530 nM
A549/ATCC; Homo sapiens, A549, 48 h
  GI50: 1840 nM
UACC-257; Homo sapiens, UACC-257, 48 h
  GI50: 2160 nM
UACC-257; UACC-257, Melanoma, five dose, 48 h, SRB
  TGI: 4690 nM
SK-MEL-2; Homo sapiens, SK-MEL-2, 48 h
  GI50: 1790 nM
SK-MEL-2; SK-MEL-2, Melanoma, five dose, 48 h, SRB
  TGI: 4820 nM
OVCAR-5; Homo sapiens, OVCAR-5, 48 h
  GI50: 1720 nM
OVCAR-5; OVCAR-5, Ovarian Cancer, five dose, 48 h, SRB
  TGI: 3300 nM
IL-6; Homo sapiens, K562, 24 h, read-out: IL-6 protein levels (% of control)
  activity at 10 µM: 20%
IL-6; K-562 cells, 10 μM, time course
  IL-6 levels after 48 h: still downregulated
IL-6; K-562 cells, 10 μM, time course 0-48 h
  time of initial downregulation of IL-6 protein levels after treatment: 8 h
SR; Homo sapiens
  GI50: 1860 nM
SR; Leukemia, five dose, SRB
  TGI: 4010 nM
RXF 393; Homo sapiens, RXF 393, 48 h
  GI50: 1740 nM
RXF 393; RXF 393, Renal Cancer, five dose, 48 h, SRB
  TGI: 3540 nM
UO-31; Homo sapiens, UO-31, 48 h
  GI50: 1460 nM
UO-31; UO-31, Renal Cancer, five dose, 48 h, SRB
  TGI: 2970 nM
HL-60(TB); HL-60(TB), Leukemia, five dose, 48 h, SRB
  TGI: 4100 nM
HL-60(TB); Homo sapiens, HL-60, 48 h
  GI50: 2000 nM
STAT3
  inhibition of STAT3 activation: most effective
COLO 205; COLO 205, Colon Cancer, five dose, 48 h, SRB
  TGI: 3840 nM
COLO 205; Homo sapiens, COLO 205, 48 h
  GI50: 1940 nM
SK-MEL-5; Homo sapiens, SK-MEL-5, 48 h
  GI50: 2140 nM
SK-MEL-5; SK-MEL-5, Melanoma, five dose, 48 h, SRB
  TGI: 5240 nM
EKVX; Homo sapiens
  GI50: 1790 nM
EKVX; [3]
  TGI: 3980 nM
[1]; 10 μM, SRB
  number of cell lines with complete cell death: 45
[1]; Homo sapiens, 60 cell, read-out: Mean growth inhibition %
  inhibition at 10 µM: 132%
HCC-2998; HCC-2998, Colon Cancer, five dose, 48 h, SRB
  TGI: 3650 nM
HCC-2998; Homo sapiens, HCC 2998, 48 h
  GI50: 1880 nM
HCT-15; HCT-15, Colon Cancer, five dose, 48 h, SRB
  TGI: 3220 nM
HCT-15; Homo sapiens, HCT-15, 48 h
  GI50: 1630 nM
RPMI-8226; Homo sapiens, RPMI-8226, 48 h
  GI50: 1730 nM
RPMI-8226; RPMI-8226, Leukemia, five dose, 48 h, SRB
  TGI: 4310 nM
MCF7; Homo sapiens, MCF7, 48 h
  GI50: 1270 nM
MCF7; MCF7, Breast cancer, five dose, 48 h, SRB
  TGI: 3680 nM
NCI/ADR-RES; Homo sapiens
  GI50: 2420 nM
NCI/ADR-RES; Ovarian Cancer, five dose, SRB
  TGI: 7030 nM
[2]
  protein expression levels of p-EGFR, EGFR, p-Src and Src: downregulated

Reference: PMC6923798 (Bioorganic chemistry, 2018)
